This note sets out measurements from ChEMBL document CHEMBL3992514, “Synthesis, biological characterisation and structure activity relationships of aromatic bisamidines active against Plasmodium falciparum” (Eur J Med Chem, 2017).

Data set [1] in a line: Oral bioavailability in Sprague-Dawley albino rat at 1 mg/kg. In kind it is ADME, organism-based. To be noted: in vivo.
Data set [2] can be described thus: Cmax in Sprague-Dawley albino rat at 1 mg/kg, po. Type of data set: ADME, organism-based. On the set-up: dose 1 mg/kg, route oral. Particulars: in vivo.
A short description of data set [3]: Half life in Sprague-Dawley albino rat at 1 mg/kg, po. In kind it is ADME, organism-based. Particulars: in vivo.
In data set [4] the test system is Giardia intestinalis. The data set is described as follows: Antiparasitic activity against Giardia lamblia. Particulars: Giardia duodenalis. Type of data set: functional.
The subject of data set [5] is Plasmodium falciparum. The data set is described as follows: Antiparasitic activity against drug-resistant Plasmodium falciparum Dd2 infected in erythrocytes assessed as growth inhibition after 48 hrs by [3H]-hypoxanthine incorporation assay. In kind it is functional, cell-based.
Data set [6] can be described thus: Half life in Swiss Webster mouse at 30 mg/kg, po. To be noted: in vivo. Type of data set: ADME, organism-based.
The subject of data set [7] is Plasmodium falciparum. The data set is described as follows: Antiparasitic activity against drug-sensitive Plasmodium falciparum 3D7 infected in erythrocytes assessed as growth inhibition after 48 hrs by SYBR green 1 dye-based flow cytometry. Type of data set: functional, cell-based. Particulars: 3D7, 48 h. On the technique in general: A flow cytometer gives signals particle by particle.

Data set [8] in a line: Cmax in Swiss Webster mouse at 30 mg/kg, po. Type of data set: ADME, organism-based. On the set-up: dose 30 mg/kg, route oral. To be noted: in vivo.
A short description of data set [9]: Oral bioavailability in Swiss Webster mouse at 30 mg/kg. Type of data set: ADME, organism-based. Particulars: in vivo.
The test system of data set [10] is HEK293. The data set is described as follows: Cytotoxicity against HEK293 cells assessed as decrease in cell viability after 24 hrs by Alamar blue assay. Type of data set: ADME, cell-based. Particulars: Homo sapiens, HEK293, 24 h. A general note: Resazurin is reduced to fluorescent resorufin, in cell work by metabolically active cells.
Data set [11] concerns Leishmania sp. The data set is described as follows: Antiparasitic activity against Leishmania spp. In kind it is functional.
Data set [12] can be described thus: Cytotoxicity against HEK293 cells assessed as cell viability at 50 uM after 24 hrs by Alamar blue assay relative to control. In kind it is cell-based. To be noted: human, read-out: Activity. The method, boiled down:
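HEK293 cells kept in DMEM with 10% FCS and 5 mM glutamine at 37 °C, 5% CO2; seeded at 1.5 × 10^3 cells per well, compound added immediately at 50 µM. After 24 h AlamarBlue added, incubated a further 21 h; resorufin fluorescence read at Ex 560/Em 590 nm. Triplicates over three independent experiments.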

Data set [13] has as its system Plasmodium falciparum. The data set is described as follows: Antimalarial activity against Plasmodium falciparum in infected patient assessed as cure rate at 100 mg, po bid administered for 5 days measured every 12 hrs up to day 7, and on day 10, 14, 21, and 28 by Giemsa staining-based assay relative to control. Type of data set: functional.
For data set [14], the system named is Plasmodium vivax. The data set can be described thus: Antimalarial activity against hypnozoite-stage Plasmodium vivax in infected patient assessed as cure rate at 100 mg, po bid administered for 5 days measured every 12 hrs up to day 7, and on day 10, 14, 21, and 28 by Giemsa staining-based assay relative to control. Type of data set: functional.
A short description of data set [15]: Selectivity index, ratio of IC50 for HEK293 cells to IC50 for drug-resistant Plasmodium falciparum Dd2 infected in erythrocytes. To be noted: human.
A short description of data set [16]: Selectivity index, ratio of IC50 for HEK293 cells to IC50 for drug-sensitive Plasmodium falciparum 3D7 infected in erythrocytes. To be noted: human.

Some results are limits rather than exact numbers.

As a reminder, the bioavailability is dose-corrected exposure relative to a reference, in per cent. Broadly, the Cmax is the highest concentration seen after dosing. Usually half-life stands for the time in which the quantity being followed falls by half. A high value points to slow loss. `CO/N=[14C](/N)c1ccc(-c2ccc(-c3ccc(/[14C](N)=N\OC)cc3)o2)cc1` returned a bioavailability in data set [1] of 11%. In data set [2], this compound displayed a Cmax of 26.1 ng/mL. In [3], this compound gave a half-life of 0.9 h.
One may read the IC50 as the concentration needed to halve the response being measured. Turning to `N=C(N)c1ccc(-c2ccc(-c3ccc(C(=N)N)cc3)o2)cc1` [FURAMIDINE], the IC50 in data set [4] stood at 200 nM; in data set [5] it was 50 nM; in [7] it was 11 nM; in data set [10], 178000 nM; in data set [11], 2800 nM. This compound showed a half-life in data set [6] of 107 h. The compound also came in with a Cmax in [8] of 8 nM. In data set [9], this compound showed a bioavailability of 0.2%.
Consider `CCCOCc1c(-c2ccc(C(=N)N)cc2)oc(-c2ccc(C(=N)N)cc2)c1Cl`, for which the IC50 in data set [5] was 140 nM; in data set [7], 90 nM. Further, in data set [12], the viability at 24 h, 50 µM is 1%.
In the case of `CONC(=N)c1ccc(-c2ccc(-c3ccc(C(=N)NOC)cc3)o2)cc1` [PAFURAMIDINE], the Activity in data set [13] and in data set [14] was greater than 95% in each case.
In the case of `N=C(N)c1ccc(-c2cc(CC(=O)NCC(c3ccccc3)c3ccccc3)c(-c3ccc(C(=N)N)cc3)o2)cc1`, the figures for the IC50 in data set [5], in data set [7] and in [10] were 1430 nM, 1390 nM and greater than 50000 nM, respectively. Moreover, the selectivity ratio was greater than 35 in data set [15] and greater than 36 in [16].
In the case of `N=C(N)c1ccc(-c2cc(CC(=O)N3CCN(C(c4ccccc4)c4ccccc4)CC3)c(-c3ccc(C(=N)N)cc3)o2)cc1`, the values for the IC50 in data set [5], in data set [7] and in data set [10] were 5330 nM, 1430 nM and greater than 50000 nM, respectively. The results for the selectivity ratio in data set [15] and in [16] were greater than 10 and greater than 35, respectively.
